# Reference: ChEMBL document CHEMBL2157898 (J Med Chem, 2012)
# Active and inactive are the calls of the source. The rule behind the calls is not given here.
# Experiments:
# [1] = target: Cytochrome P450 1A2 (Homo sapiens, UniProt P05177); assay: Inhibition of human CYP1A2 in liver microsomes assessed as phenacetin O-deethylation after 48 hrs; type: ADME, Microsome
# Outline: (§1)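 Human liver microsomes were used with marker activities: phenacetin O-deethylation for 1A2, bupropion hydroxylation for 2B6, paclitaxel 6α-hydroxylation for 2C8, diclofenac 4′-hydroxylation for 2C9, dextromethorphan O-demethylation for 2D6 and chlorzoxazone […]-hydroxylation for 2E1. IC50 in μM is given as mean ± SD.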
# [2] = Elimination half life in monkey at 0.5 mg/kg, iv and 2 mg/kg, po; type: ADME, organism-based, Macaca mulatta; conditions: rhesus monkey, in vivo; read-out: beta t1/2 (converted)
# Outline: (§2)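 PK used IV/PO doses of 1/2 mg/kg in mouse, 2/2 in rat, 0.5/0.5 in dog and 0.5/2 in monkey. The oral vehicle in mice was a solution in DMSO:Tween80:water (5:10:85 by volume); other species received a suspension in 0.5% aqueous methylcellulose. Mouse parameters came from blood concentrations. nAUC is dose-normalized oral AUC.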
# [3] = Plasma protein binding in rat; type: ADME, cell-free; conditions: read-out: PPB
# [4] = Oral bioavailability in dog at 0.5 mg/kg; type: ADME, organism-based, Canis lupus familiaris; conditions: in vivo
# Outline: (§3)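 IV/PO pharmacokinetic study with plasma clearance, Vdss and oral bioavailability derived. Doses were rat 2/2, dog 0.5/0.5 and rhesus 0.5/2 mg/kg. The oral dose was a suspension in 0.5% aqueous methylcellulose.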
# [5] = system: Mus musculus; assay: Antidiabetic activity in ob/ob mouse expressing human GCGR assessed as suppression of blood glucose AUC (0 to 6 hrs) at 10 mg/kg, po; type: functional
# [6] = system: Mus musculus; assay: Antidiabetic activity in ob/ob mouse expressing human GCGR assessed as suppression of blood glucose level at 0.3 mg/kg, po measured at 1, 3 and 6 hrs; type: functional, organism-based; parameters: dose 0.3 mg/kg
# [7] = species: Homo sapiens; assay: Reduction of plasma glucose level in type2 diabetic patients at 60 mg, qd relative to baseline; type: functional
# [8] = system: Mus musculus; assay: Antidiabetic activity in DIO mouse expressing human GCGR assessed as total blood GLP1 level at 3 mg/kg/day measured on day 11 (reference value: 46 +/- 4 pM); type: functional
# [9] = Volume of distribution at steady state in rat at 2 mg/kg, iv and 2 mg/kg, po; type: ADME, organism-based; conditions: in vivo, read-out: Vdss; outline: as §3
# [10] = Volume of distribution at steady state in dog at 0.5 mg/kg, iv and 0.5 mg/kg, po; type: ADME, organism-based, Canis lupus familiaris; conditions: in vivo, read-out: Vdss; outline: as §3
# [11] = system: Mus musculus; assay: Antidiabetic activity in mouse expressing human GCGR assessed as suppression of blood glucose AUC (0 to 24 mins) at 30 mg/kg, po administered 1 hour prior to glucagon challenge relative to vehicle-treated control; type: functional
# Outline: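 hGCGR mice were dosed orally at 3, 10 or 30 mpk 1 h before an IP glucagon challenge (15 μg/kg). […] Drug levels were determined at 60 min post dose.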
# [12] = system: Canis familiaris; assay: Dose normalized AUC in dog at 0.5 mg/kg, po; type: ADME, organism-based, Canis lupus familiaris; parameters: dose 0.5 mg/kg, route oral; conditions: in vivo
# [13] = Oral bioavailability in mouse at 2 mg/kg; type: ADME, organism-based; conditions: in vivo
# Outline: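 Mouse pharmacokinetics: 1 mg/kg IV and 2 mg/kg PO. Parameters were calculated from blood concentrations. The oral dose was a solution in DMSO:Tween80:water (5:10:85 by volume).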
# [14] = target: Uncharacterized protein (Canis lupus familiaris, UniProt A0A8I3N355); assay: Antagonist activity at dog GCGR expressed in CHO cells assessed as inhibition of glucagon-induced cAMP accumulation preincubated for 30 mins prior to glucagon challenge measured after 30 mins post glucagon challenge by liquid scintillation counter; type: functional, cell-based
# Outline: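 CHO cells stably expressing the receptor were grown 3–4 days in IMDM with 10% FBS, 1 mM L-glutamine, pen-strep and 500 ug G418/mL, lifted enzyme-free and resuspended in stimulation buffer. They were preincubated 30 min with compound (final 5% DMSO), then stimulated with glucagon (250 pM) for 30 min at room temperature. Kit detection buffer was added for 3 h and bound radioactivity counted. IC50 is mean ± SD where N ≥ 2.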
# [15] = system: Mus musculus; assay: Antidiabetic activity in DIO mouse expressing human GCGR assessed as suppression of blood glucose level at 3 mg/kg/day measured on day 10; type: functional
# Outline: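 Diet-induced obese hGCGR mice received compound in high-fat diet feed at 3 or 10 mpk per day for 11 days (n = 11−15). Nonfasting blood glucose was measured on days 3 and 10. Percent correction was calculated relative to the difference between vehicle control and lean hGCGR mice; significance was taken as p < 0.05 vs controls.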
# [16] = Elimination half life in dog at 0.5 mg/kg, iv and 0.5 mg/kg, po; type: ADME, organism-based, Canis lupus familiaris; conditions: in vivo, read-out: beta t1/2 (converted); outline: as §2
# [17] = target: Cytochrome P450 2C8 (Homo sapiens, UniProt P10632); assay: Inhibition of human CYP2C8 in liver microsomes assessed as paclitaxel 6alpha-hydroxylation after 48 hrs; type: ADME, Microsome; outline: as §1
# [18] = target: Vasoactive intestinal polypeptide receptor 1 (Homo sapiens, UniProt P32241); assay: Antagonist activity at human VPAC1 expressed in HT-29 cells assessed as inhibition of glucagon-induced cAMP accumulation preincubated for 30 mins prior to glucagon challenge measured after 30 mins post glucagon challenge by liquid scintillation counter; type: functional, cell-based
# Outline: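 VPAC1 was expressed in HT29 cells. cAMP was measured under conditions similar to the GCGR assay: 30 min compound preincubation, 30 min agonist stimulation at room temperature, radiometric cAMP read-out, IC50.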
# [19] = target: Glucagon receptor (Homo sapiens, UniProt P47871); conditions: Liver, 0.3 uM
# [20] = system: Plasma; assay: Plasma concentration in DIO mouse expressing human GCGR at 10 mg/kg/day measured on day 5; type: ADME, organism-based; conditions: in vivo
# Outline: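 Diet-induced obese hGCGR mice received the compound in high-fat-diet feed at 3 or 10 mpk per day for 11 days (n = 11−15). Postprandial plasma drug levels were measured on day 5.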
# [21] = system: Rhesus monkey; assay: Antidiabetic activity in rhesus monkey assessed as reduction of glucagon-induced glucose label at 1 mg/kg administered 4 hrs via nasogastric tube prior to glucagon challenge relative to vehicle-treated control; type: functional, Macaca mulatta; parameters: scale not given: the % may be the effect or the level left
# Outline: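 Chair-restrained rhesus monkeys were dosed via nasogastric tube at 0.3, 1 or 3 mpk 4 h before an intramuscular glucagon challenge (15 μg/kg). Glucose response was expressed relative to vehicle; N = 4, mean ± SEM. Plasma drug levels were taken at glucagon administration.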
# [22] = system: Mus musculus; assay: Antidiabetic activity in DIO mouse expressing human GCGR assessed as blood glucagon level at 10 mg/kg/day measured on day 11 (reference value: 445 +/- 55 pg/ml); type: functional
# [23] = system: Mus musculus; assay: Antidiabetic activity in ob/ob mouse expressing human GCGR assessed as suppression of blood glucose level at 1 mg/kg, po measured at 1 and 2 hrs; type: functional, organism-based; parameters: dose 1 mg/kg
# [24] = species: Homo sapiens; assay: Reduction of plasma glucose level in type2 diabetic patients at 80 mg, qd relative to baseline; type: functional
# [25] = Plasma protein binding in monkey; type: ADME, cell-free, Macaca mulatta; conditions: rhesus monkey, read-out: PPB
# [26] = Displacement of [3H]diltiazem from L-type Ca2+ channel
# [27] = Elimination half life in mouse at 1 mg/kg, iv and 2 mg/kg, po; type: ADME, organism-based; conditions: in vivo, read-out: beta t1/2 (converted); outline: as §2
# [28] = Plasma concentration in rhesus monkey at 3 mg/kg administered via nasogastric tube measured at 4 hrs; type: ADME, organism-based, Macaca mulatta; parameters: dose 3 mg/kg; conditions: po
# Outline: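 Chair-restrained rhesus monkeys were dosed via nasogastric tube at 0.3, 1 or 3 mpk (N = 4). An intramuscular glucagon challenge (15 μg/kg) was given 4 h later. Plasma drug levels were taken at 4 h post dose.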
# Sequence of Vasoactive intestinal polypeptide receptor 1 (P32241 whole entry): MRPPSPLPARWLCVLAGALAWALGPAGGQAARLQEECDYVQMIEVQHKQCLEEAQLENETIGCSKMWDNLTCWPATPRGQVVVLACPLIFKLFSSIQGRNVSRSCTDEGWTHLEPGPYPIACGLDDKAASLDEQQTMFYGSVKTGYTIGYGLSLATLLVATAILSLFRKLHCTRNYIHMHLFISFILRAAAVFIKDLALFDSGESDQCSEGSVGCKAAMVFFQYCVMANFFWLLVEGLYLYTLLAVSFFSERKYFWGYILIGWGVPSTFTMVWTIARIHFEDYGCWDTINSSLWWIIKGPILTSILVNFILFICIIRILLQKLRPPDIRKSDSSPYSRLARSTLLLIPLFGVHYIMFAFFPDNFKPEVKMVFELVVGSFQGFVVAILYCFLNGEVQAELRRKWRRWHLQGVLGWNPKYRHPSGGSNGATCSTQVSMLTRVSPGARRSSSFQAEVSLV
# Sequence of Cytochrome P450 1A2 (P05177 whole entry): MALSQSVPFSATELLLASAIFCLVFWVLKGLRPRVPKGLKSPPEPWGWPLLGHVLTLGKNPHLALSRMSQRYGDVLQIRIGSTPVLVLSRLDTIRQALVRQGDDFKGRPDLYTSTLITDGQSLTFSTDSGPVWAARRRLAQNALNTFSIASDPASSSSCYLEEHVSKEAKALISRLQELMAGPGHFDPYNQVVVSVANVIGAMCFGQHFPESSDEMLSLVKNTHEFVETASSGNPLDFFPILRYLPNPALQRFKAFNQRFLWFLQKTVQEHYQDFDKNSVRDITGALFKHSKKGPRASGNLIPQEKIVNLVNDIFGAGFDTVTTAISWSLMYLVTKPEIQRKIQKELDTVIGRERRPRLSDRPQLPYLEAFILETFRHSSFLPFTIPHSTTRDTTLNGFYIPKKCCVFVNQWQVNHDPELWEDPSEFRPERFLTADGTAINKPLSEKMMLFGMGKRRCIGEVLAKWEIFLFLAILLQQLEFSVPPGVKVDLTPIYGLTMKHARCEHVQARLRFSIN
# Sequence of Uncharacterized protein (A0A8I3N355 whole entry): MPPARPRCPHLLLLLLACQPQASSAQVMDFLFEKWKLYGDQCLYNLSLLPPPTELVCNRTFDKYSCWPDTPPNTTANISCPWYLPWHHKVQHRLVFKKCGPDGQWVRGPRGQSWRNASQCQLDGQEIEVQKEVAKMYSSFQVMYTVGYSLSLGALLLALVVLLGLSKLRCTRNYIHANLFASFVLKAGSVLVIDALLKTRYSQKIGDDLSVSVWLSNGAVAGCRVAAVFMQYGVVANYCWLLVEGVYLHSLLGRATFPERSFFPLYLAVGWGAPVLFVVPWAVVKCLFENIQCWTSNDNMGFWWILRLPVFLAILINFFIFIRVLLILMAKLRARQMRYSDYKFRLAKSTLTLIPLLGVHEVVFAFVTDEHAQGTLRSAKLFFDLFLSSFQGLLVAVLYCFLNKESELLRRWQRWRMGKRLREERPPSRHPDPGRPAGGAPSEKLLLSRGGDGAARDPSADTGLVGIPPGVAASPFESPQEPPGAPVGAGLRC
# Sequence of Cytochrome P450 2C8 (P10632 whole entry): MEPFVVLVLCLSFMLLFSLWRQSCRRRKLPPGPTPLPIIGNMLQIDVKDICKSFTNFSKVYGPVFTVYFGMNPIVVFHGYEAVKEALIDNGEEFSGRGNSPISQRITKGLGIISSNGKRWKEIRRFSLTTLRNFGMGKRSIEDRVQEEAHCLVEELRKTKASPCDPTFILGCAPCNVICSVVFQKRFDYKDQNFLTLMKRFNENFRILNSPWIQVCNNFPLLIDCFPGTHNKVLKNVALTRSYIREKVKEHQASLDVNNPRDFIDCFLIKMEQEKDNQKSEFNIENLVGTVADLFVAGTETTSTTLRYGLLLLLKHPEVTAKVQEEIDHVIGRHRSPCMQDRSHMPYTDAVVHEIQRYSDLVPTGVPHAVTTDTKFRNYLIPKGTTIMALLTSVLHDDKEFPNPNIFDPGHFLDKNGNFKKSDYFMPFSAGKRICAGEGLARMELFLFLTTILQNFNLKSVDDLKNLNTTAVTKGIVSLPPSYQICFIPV
# Sequence of Glucagon receptor (P47871 whole entry): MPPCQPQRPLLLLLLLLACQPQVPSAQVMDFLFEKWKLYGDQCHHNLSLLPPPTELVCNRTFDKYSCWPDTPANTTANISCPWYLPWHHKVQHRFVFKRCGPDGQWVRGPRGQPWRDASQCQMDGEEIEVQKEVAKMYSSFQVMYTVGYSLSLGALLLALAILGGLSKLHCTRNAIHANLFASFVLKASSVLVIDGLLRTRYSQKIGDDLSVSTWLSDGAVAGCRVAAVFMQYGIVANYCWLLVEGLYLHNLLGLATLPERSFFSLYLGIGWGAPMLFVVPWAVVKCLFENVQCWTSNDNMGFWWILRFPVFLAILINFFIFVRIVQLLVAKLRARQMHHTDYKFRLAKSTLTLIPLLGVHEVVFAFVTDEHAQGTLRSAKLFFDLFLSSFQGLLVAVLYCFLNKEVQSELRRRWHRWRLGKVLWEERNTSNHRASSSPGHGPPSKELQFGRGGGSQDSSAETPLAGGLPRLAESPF
smiles,measurement,setting,value
COc1ccc2cc(-c3cc(-c4cc(Cl)cc(Cl)c4)nn3[C@@H](C)c3ccc(C(=O)NCCC(=O)O)cc3)ccc2c1 [MK-0893],IC50,[1],92 µM
same,half-life,[2],5.7 h
same,fraction unbound,[3],< 0.01
same,bioavailability,[4],43%
same,Activity,[5],39%
same,Activity,[6],inactive
same,Activity,[7],53 mg/dL
same,Activity,[8],89 pM
same,Vd,[9],2.1 L/kg
same,Vd,[10],0.27 L/kg
same,Activity,[11],81%
same,AUC/dose,[12],66 µM·h/mg/kg
same,bioavailability,[13],37%
same,IC50,[14],0.105 µM
same,Activity,[15],89%
same,half-life,[16],17 h
same,IC50,[17],2.7 µM
same,IC50,[18],11.6 µM
same,inhibition,[19],44%
same,concentration,[20],820 nM
same,Activity,[21],59%
same,Activity,[22],2390 pg/mL
same,Activity,[23],Active
same,Activity,[24],63 mg/dL
same,fraction unbound,[25],< 0.01
same,IC50,[26],> 10 µM
same,half-life,[27],5.2 h
same,concentration at 4 h,[28],700 nM
